S1P4 ag – activates the human S1P4 receptor; S1P4-expressing cell line, agonist reporter assay; 220,000 tested, 0.35% active; O95977; activation, % at 4.98 µM; in the data active = activation above about 11%;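 note: 0% = DMSO vehicle and 100% = reference agonist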
Lmaj promast – inhibitors of Leishmania major promastigote growth; inhibition, % at 10 µM; 200,000 tested, 9% active; Leishmania major promastigotes, resazurin fluorescence viability; AID 1063; in the data active = inhibition above about 50%;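 note: promastigotes grown with compound for 44 hours at 28 °C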
S1P4 antagonist – human S1P4 receptor antagonism; O95977; S1P4-expressing cells, antagonist mode, reporter read-out; inhibition, % at 4.98 µM; 220,000 tested, 0.26% active; in the data active = inhibition above about 29%;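 note: 0% = wells stimulated with agonist and 100% = vehicle wells without agonist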
S1P3 antag – S1P3 (human) receptor antagonism | Q99500 | CHO S1P3 NFAT-BLA reporter, FRET fluorescence, antagonist mode | inhibition, % at 4.98 µM | 170,000 tested, 0.27% active;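 active = inhibition above the plate cutoff, the mean inhibition of test wells on that plate plus 3 SD, cut at about 28% in these data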;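 note: cells challenged with S1P at its EC80 of 0.8 µM; blue over green emission ratio from cleaved BLA substrate after 4 h stimulation; 0% = S1P-stimulated wells and 100% = unstimulated DMSO-only wells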
MDM2 E3 inh – inhibitors of human Mdm2 E3 ubiquitin ligase; cell-based MDM2 ubiquitination luciferase reporter, 2 h; 0 = plate control, 100 = twice control, blank-subtracted; 210,000 tested, 0.11% active; AID 1230; signal enhancement, % at 5 µM; Q00987;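 active = signal enhancement of 30% or more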;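 note: luminescence tracks abundance of the self-degrading MDM2-luciferase fusion protein; higher signal means inhibition of MDM2 E3 ligase activity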
Target sequence (Q00987 whole entry, looked up, the tested form may be a part): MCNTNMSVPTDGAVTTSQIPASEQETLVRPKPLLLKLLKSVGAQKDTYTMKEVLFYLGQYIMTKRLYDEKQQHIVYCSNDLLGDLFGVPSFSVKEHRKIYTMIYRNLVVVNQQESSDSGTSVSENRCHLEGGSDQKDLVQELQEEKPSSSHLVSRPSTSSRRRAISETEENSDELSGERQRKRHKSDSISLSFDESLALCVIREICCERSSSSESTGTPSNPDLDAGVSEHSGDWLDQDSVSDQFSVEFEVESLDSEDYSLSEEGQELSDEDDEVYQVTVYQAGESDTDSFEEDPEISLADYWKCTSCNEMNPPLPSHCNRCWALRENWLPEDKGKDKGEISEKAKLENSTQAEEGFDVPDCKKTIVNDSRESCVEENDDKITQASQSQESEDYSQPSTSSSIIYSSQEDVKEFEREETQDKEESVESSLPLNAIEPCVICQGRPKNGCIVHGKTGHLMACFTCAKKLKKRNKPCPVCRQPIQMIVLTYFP
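System: stable MDM2–luciferase fusion reporter cells / Input: 2000 cells seeded into each well / Schedule: 4 h settle plus 2 h compound, 37 °C / Compound: single-point 5 µM / Buffer or medium: cells held in DMEM / Benchmarks: control and blank well means / Evaluation: percent signal gain over controls, blank-subtracted / Measured by: luciferase luminescence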
* marks the source's active call; other numbers are inactive results; x = no result shown. Shown is part of a subset that was picked to be rich in hits.

SMILES	S1P4 ag	Lmaj promast	S1P4 antagonist	S1P3 antag	MDM2 E3 inh
COc1ccc(S(=O)(=O)Nc2ccc3c(c2)OCO3)cc1OC	1.0	0.4	-16.6	1.5	-10.6
Cc1[nH]c2ccccc2c1/C=N/Nc1nc(N2CCCCC2)nc(N2CCCCC2)n1	0.3	76.6*	-21.0	-5.9	13.5
CC(=O)n1cc([C@@H]2C=C(C(=O)NCc3ccccc3)O[C@H](OCc3ccc(CO)cc3)C2)c2ccccc21	x	x	x	x	16.5
CC1CCCC(C)N1CC(O)COc1c(F)cc(Br)cc1F (stereo unspecified)	2.0	74.0*	-14.1	-4.5	-3.2
Cc1ccc(S(=O)(=O)Cc2ccc(C(=O)N3CCc4ccccc4C3)o2)cc1	-1.0	6.0	-13.0	x	-19.5
O=C(COc1ncnc2ccccc12)Nc1ccc(Cl)c([N+](=O)[O-])c1	0.6	72.1*	-21.3	2.1	-5.7
COC(=O)CNC(=O)CSc1nnc(C)c(=O)[nH]1	1.9	-5.0	-14.7	-11.3	-8.1
Cc1ccc(NC(=O)C(Nc2cccc(C)c2)c2ccccc2)cc1 (stereo unspecified)	-0.4	59.1*	-5.0	13.7	-11.8
O=C(Cc1cccs1)Nc1ccccn1	1.8	-3.4	5.2	2.1	-28.1
COc1ccc(Cn2nnnc2C(c2ccc(F)cc2)N2CCN(C3CCCC3)CC2)cc1 (stereo unspecified)	3.2	17.1	11.8	4.4	-8.5
O=c1cc(-c2cccc([N+](=O)[O-])c2)[nH][nH]1	-1.4	58.3*	-11.4	-0.5	-4.5
Cc1cccc(NC2=C(NC(=O)c3ccccc3)C(=O)c3ccccc3C2=O)c1	1.9	51.9*	10.0	15.8	-15.4
CC(C)c1cc(C(C)C)c(S(=O)(=O)NNC(=O)c2ccncc2)c(C(C)C)c1	0.5	27.9	-6.3	21.5	-3.5
Nc1ccc(N2CCCCC2)cc1N1CCCCC1	0.2	100.2*	2.1	0.3	4.9
O=C(Nc1ccc(S(=O)(=O)Nc2nccs2)cc1)c1ccc(N2C(=O)c3ccccc3C2=O)cc1	0.2	100.6*	-3.8	13.5	-21.6
CCOC(=O)C1CCN(CC(=O)N(CC(C)C)c2c(N)n(CC(C)C)c(=O)[nH]c2=O)CC1	-0.7	-3.6	14.2	-11.8	-6.1
Cc1ccc(S(=O)(=O)N2CCN(c3ccc(C(=O)N4CCOCC4)cc3[N+](=O)[O-])CC2)cc1	0.2	61.2*	-14.8	-4.2	-3.6
COc1ccc(CNC(=O)/C=C/c2ccc(S(=O)(=O)NCc3ccco3)cc2)cc1OC	0.6	67.7*	-17.0	-7.0	6.4
CC1=C(C#N)C(c2cn(-c3ccccc3)nc2-c2cccs2)C(C#N)=C(C)N1	0.5	66.0*	-0.8	15.1	-18.7
CC(C)CCNC(=S)NC1CCCC1	1.6	0.3	-7.0	x	3.3
Cc1ccc(OCc2nnc(SCC(=O)Nc3cccc4ccccc34)n2-c2ccccc2)cc1	5.6	94.9*	9.7	x	x
COc1ccc(CSc2ncnc3sccc23)cc1F	1.9	0.1	-10.3	0.5	1.9
CCC(C(=O)Nc1ccc(C)cc1)c1ccccc1 (stereo unspecified)	0.2	-0.4	2.4	26.7	1.6
Cc1ccc(CNC(=O)c2cc(COc3c(F)cccc3F)on2)s1	0.2	-8.0	-2.0	0.9	-8.0
O=C(CSc1ccc(-c2ccco2)nn1)NC1CCCC1	0.6	4.8	-2.1	-14.2	32.5*
SMILES	S1P4 ag	Lmaj promast	S1P4 antagonist	S1P3 antag	MDM2 E3 inh
O=C(Cn1c(S(=O)(=O)Cc2ccccc2)nc2ccccc21)N1CCCCC1	1.6	41.5	-12.7	-13.5	-6.8
CC1=NN(c2ccc(C(=O)OC(C)C)cc2)C(=O)/C1=C\C=C\c1ccco1	-3.3	76.0*	-5.3	x	x
Cc1ccc(Nc2nc(N)nc(CN3CCc4ccccc4C3)n2)cc1	0.5	18.0	-2.3	x	7.6
CN1CCN(CC(=O)Nc2nc(-c3ccccc3)cs2)CC1	0.1	5.0	-13.3	x	-3.0
Cc1ccn2c(Nc3ccccc3C)c(-c3ccncc3)nc2c1	-0.1	86.0*	-16.4	10.2	2.3
c1ccc(Nc2nc(N3CCCCC3)nc(N3CCCCC3)n2)cc1	0.1	25.7	11.6	x	-23.5
CCc1cc(OCCCCNCc2ccccc2)ccc1Cl	0.3	99.0*	2.8	4.3	4.5
O=C(CCC(=O)c1ccccc1)NCc1ccccc1	0.9	x	2.5	5.4	-15.4
COc1cccc(N(C(=O)c2ccco2)C(C(=O)NC2CCCC2)c2cccnc2)c1 (stereo unspecified)	-0.3	-1.7	6.9	-27.0	-27.1
COc1ccc(-c2cc(C(F)(F)F)nc(N3CCN(C)CC3)n2)cc1OC	-2.7	84.8*	-9.4	x	-10.0
Oc1c(C(c2ccc(Cl)cc2)N2CCCC2)cc(Cl)c2cccnc12 (stereo unspecified)	-0.7	96.0*	-6.8	-1.2	-19.7
CCO[C@H]1OC(C(=O)NCc2ccccc2)=C[C@@H](c2ccc(C(F)(F)F)cc2)[C@@H]1CCCO	-1.2	53.2*	14.2	-13.9	x
Cc1ccc2c(CN3CCN(Cc4ccc5c(c4)OCO5)CC3)cc(=O)oc2c1C	1.4	73.4*	6.7	-6.1	-3.1
O=C(NCc1ccccc1)C1CCN(S(=O)(=O)c2ccc(Cl)cc2)CC1	5.5	-4.3	-11.1	12.4	-15.8
Cc1nn(C)c(Cl)c1CN1CCN(C2CCCC2)C(CCO)C1 (stereo unspecified)	-0.5	0.1	-9.9	-10.9	0.7
COc1ccccc1CCNCc1ccc(OC)c(OCc2ccccc2)c1	2.6	100.3*	-34.7	x	3.2
CN(C)C(C(=O)NC1CCCCC1)c1ccc(Cl)cc1 (stereo unspecified)	-0.8	4.7	-11.8	x	4.8
COc1ccc(C(c2nnnn2CC2CCCO2)N2CCN(c3ccccc3)CC2)cc1 (stereo unspecified)	-1.5	-1.8	-9.2	15.4	-16.2
CC(C)Oc1ccc(CNC(=S)N/N=C/c2ccc([N+](=O)[O-])cc2)cc1	-0.1	37.7	7.1	x	-11.5
O=C(Nc1nnc(-c2ccc3c(c2)OCCO3)o1)C1CCCCC1	-1.1	72.4*	5.8	-10.8	-25.7
COc1cccc(N2CCN(c3cnc4ccccc4n3)CC2)c1	1.0	69.7*	-21.1	7.3	-0.5
OC(COCc1cccs1)CN1CCN(c2cccc(Cl)c2)CC1 (stereo unspecified)	1.1	98.6*	-32.6	-8.1	-4.9
Cc1ccc(NC(=O)c2ccc(Nc3c([N+](=O)[O-])cc([N+](=O)[O-])cc3[N+](=O)[O-])cc2)cc1	0.7	100.4*	-3.1	9.7	-69.1
CC(O/N=C/c1ccc(OC(F)F)cc1)C(=O)Nc1cccc(S(=O)(=O)N2CCOCC2)c1 (stereo unspecified)	-0.3	10.8	5.2	-4.5	-1.3
O=C(CN1CCC(N2CCCCC2)CC1)N1CCCc2ccccc21	-0.3	63.5*	-10.9	x	-6.2
Cc1ccc(S(=O)(=O)NC(C)(C)CN2CCc3ccccc3C2)cc1	0.3	x	-14.9	-0.3	-22.2
COc1ccc(-c2oc3ncn(CCN4CCOCC4)c(=N)c3c2-c2ccc(OC)cc2)cc1	-2.1	55.0*	-7.2	6.3	-2.7
CCn1cc(C(=O)OC)c(=O)c2cc(S(=O)(=O)N(C)C3CCCCC3)ccc21	1.1	0.7	19.7	-9.7	-8.0
O=S(=O)(CC(CN1CCCC1)N1CCCC1)c1ccc2ccccc2c1 (stereo unspecified)	1.0	100.5*	-2.9	-6.3	-10.4
CCOC(=O)Nc1csnn1	-0.9	x	-15.0	2.9	x

Source: PubChem BioAssay
